One experiment has as its system IGROV-1. Nature of the experiment: Cytotoxic activity against human tumor Igrov-1 cell line. The format is functional, cell-based. The gist of the method:
(§1)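 Cells kept in RPMI with 10% heat-inactivated FBS and penicillin/streptomycin. MTT assay: 10⁴ cells/well seeded, exposed after 24 h to compound at 0.01–100 µM final for 72 h. MTT was added for 4 h, then SDS/HCl for 18 h at 37 °C, and absorbance read at 550 nm. IC50 is the concentration halving absorbance versus untreated cells, from 6–8 wells in at least two independent experiments.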

Experiment [1] is described as follows: Cytotoxic activity against human tumor Mia Paca 2 cell line. The format is functional, cell-based. The method, boiled down:
as §1

Experiment [2] can be described thus: Cytotoxic activity against human tumor Hep 3B cell line. Particulars: Hep3B. In kind it is functional. The method, boiled down: (§2)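 DMEM with 10% heat-inactivated FBS and antibiotics used for culture. Cells plated at 10⁴/well; after 24 h, 72 h exposure to 0.01–100 µM (final) compound. Survival measured by MTT (4 h), SDS/HCl solubilisation for 18 h at 37 °C, absorbance at 550 nm. IC50 is the concentration giving 50% absorbance reduction versus untreated cells, from 6–8 wells across at least two experiments.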

Experiment [3] is described as follows: Cytotoxic activity against human tumor PLC/PRF/5 cell line. The format is functional. The gist of the method:
as §2

Another experiment has as its system HT-29. Nature of the experiment: Cytotoxic activity against human tumor HT-29 cell line. The format is functional, cell-based. The gist of the method: as §2
The nature of experiment [4]: Cytotoxic activity against human tumor SW 13 cell line. The format is functional, cell-based. The method, boiled down: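 Maintained in Leibovitz medium with 10% FBS and penicillin/streptomycin. Colorimetric MTT assay: 10⁴ cells/well, compound at 0.01–100 µM final from 24 h after seeding, for 72 h. MTT for 4 h, then SDS in 0.01 N HCl for 18 h at 37 °C, absorbance at 550 nm. IC50 is the concentration halving absorbance versus control, from 6–8 wells in at least two independent runs.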

The nature of experiment [5]: Cytotoxic activity against human tumor Aro cell line. The format is functional, cell-based. The method, boiled down: as §2
A short description of experiment [6]: Cytotoxic activity against human tumor C8305 cell line. The format is functional, cell-based. The method, boiled down:
as §1

The nature of experiment [7]: Cytotoxic activity against human tumor NCI-H295 cell line. The format is functional, cell-based. The method, boiled down:
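Grown in RPMI with 2% FBS, insulin-transferrin-selenium and penicillin/streptomycin. MTT read-out: 10⁴ cells/well, compound 0.01–100 µM final added after 24 h, 72 h exposure. MTT for 4 h, solubilised in SDS/HCl for 18 h at 37 °C, absorbance at 550 nm. IC50 is the concentration cutting absorbance 50% versus control, from 6–8 replicate wells over two or more independent experiments.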

Experiment [8] in a line: Cytotoxic activity against human tumor PT45 cell line. The note with it: PT-45. The format is functional, cell-based. The method, boiled down:
as §1

The subject of a further experiment is HepG2. Nature of the experiment: Cytotoxic activity against human tumor Hep G2 cell line. The format is functional, cell-based. The method, boiled down:
as §2

In the next experiment the test system is A 172. Nature of the experiment: Cytotoxic activity against human tumor A-172 cell line. In kind it is functional, cell-based. The gist of the method: as §1
Another experiment concerns OVCAR-3. Nature of the experiment: Cytotoxic activity against human tumor Ovcar-3 cell line. In kind it is functional, cell-based. The gist of the method: as §1
The next experiment has as its system MCF7. The experiment can be described thus: Cytotoxic activity against human tumor MCF-7 cell line. The format is functional, cell-based. The gist of the method: as §2

The structures appear in SMILES notation. pIC50: −log10 of the molar value. Counter-ions that a name gives are not always drawn. A value given as a limit tells only on which side of the number the result lay.

Consider `Oc1cc(-c2cccs2)nc2c1ccc1[nH]ccc12`, for which the pIC50 (as a rule, −log10 of the IC50, conventionally taken in molar units) in the experiment with IGROV-1 (Homo sapiens, IGROV-1) is 4.82; in experiment [1], < 4.00; in experiment [2], 4.30; in experiment [3] (Homo sapiens, PLC-PRF-5), 4.10; with HT-29 it was < 4.00; in experiment [4] (Homo sapiens, SW13), 4.30. Further, the pIC50 in experiment [5] (Homo sapiens, ARO) is 4.10; in experiment [6] (Homo sapiens, C8305), 4.00; in experiment [7] (Homo sapiens, NCI-H295), 4.40; in experiment [8] it was 4.00; in the experiment with HepG2 (Homo sapiens, HepG2), 5.00; with A 172, < 4.00. For the same compound, the pIC50 in the experiment with OVCAR-3 (Homo sapiens, OVCAR-3) was 4.70; in the experiment on MCF7 (Homo sapiens, MCF7), 4.52.
With `Nc1cccc(-c2cc(O)c3ccc4[nH]ccc4c3n2)c1` [listing 1 of 2 here], the pIC50 with IGROV-1 (igrov-1) was 4.52; in experiment [1], < 4.00; in [2] it was < 4.00; in experiment [3] (Homo sapiens, PLC-PRF-5), 4.30; in the experiment with HT-29, < 4.00; in experiment [4] (sw 13) it was 5.00. Further, the pIC50 in [5] (Homo sapiens, ARO) was 4.15; in [6] (Homo sapiens, C8305), 4.10; in experiment [7] (Homo sapiens, NCI-H295), 4.30; in experiment [8], < 4.00; with HepG2 (Homo sapiens, HepG2), 4.30; in the experiment with A 172, < 4.00. Besides, the pIC50 was 4.52 in the experiment on OVCAR-3 (ovcar-3) and 4.30 in the experiment with MCF7 (Homo sapiens, MCF7).
`Cn1ccc2c3nc(-c4ccccc4)cc(O)c3ccc21`: the pIC50 in the experiment with IGROV-1 (Homo sapiens, IGROV-1) was 5.52; in experiment [1], 5.10; in [2], 6.00; in experiment [3] (Homo sapiens, PLC-PRF-5), 5.15; in the experiment on HT-29, 4.30; in experiment [4] (Homo sapiens, SW13), 6.05. Besides, the pIC50 in experiment [5] (Homo sapiens, ARO) is 5.30; in [6] (Homo sapiens, C8305), 5.00; in [7] (Homo sapiens, NCI-H295), 5.70; in experiment [8], 4.00; in the experiment on HepG2 (Homo sapiens, HepG2) it was 6.00; with A 172 it was < 4.00. The pIC50 with OVCAR-3 (Homo sapiens, OVCAR-3) is 5.70; in the experiment on MCF7 (Homo sapiens, MCF7) it was 5.40.
Take `Oc1cc(-c2ccccc2)nc2c1ccc1[nH]ccc12`: the pIC50 with IGROV-1 (Homo sapiens, IGROV-1) was 5.30; in [1], 5.40; in experiment [2] it was 5.40; in experiment [3] (Homo sapiens, PLC-PRF-5), 5.10; with HT-29, 4.22; in [4] (Homo sapiens, SW13) it was 5.52. Besides, the pIC50 is 5.10 in [5] (Homo sapiens, ARO); 5.00 in experiment [6] (Homo sapiens, C8305); 5.10 in experiment [7] (Homo sapiens, NCI-H295); 4.00 in experiment [8]; 5.40 with HepG2 (Homo sapiens, HepG2); 4.00 in the experiment with A 172. In addition, the pIC50 in the experiment with OVCAR-3 (Homo sapiens, OVCAR-3) was 5.70; in the experiment with MCF7 (Homo sapiens, MCF7), 5.40.
For the compound `Nc1cccc(-c2cc(O)c3ccc4[nH]ccc4c3n2)c1` [listing 2 of 2 here], the pIC50 (with IGROV-1 (igrov-1); in [3]; in [4] (sw 13); in experiment [5] (aro); in experiment [6] (c8305); in experiment [7] (nci-h295)) was < 4.00 throughout. Also, the pIC50 with HepG2 (hepg2), in the experiment on OVCAR-3 (ovcar-3) and in the experiment with MCF7 (mcf7) was < 4.00 in each case.
On to `COc1cccc(-c2cc(O)c3ccc4[nH]ccc4c3n2)c1`, for which the pIC50 with IGROV-1 (Homo sapiens, IGROV-1) is 5.52; in [1], 5.30; in experiment [2], 5.70; in [3] (Homo sapiens, PLC-PRF-5) it was 5.15; in the experiment with HT-29, 4.30; in experiment [4] (Homo sapiens, SW13) it was 6.15. Also, the pIC50 in experiment [5] (Homo sapiens, ARO) is 5.40; in [6] (Homo sapiens, C8305) it was 5.00; in [7] (Homo sapiens, NCI-H295), 5.52; in experiment [8], 4.00; in the experiment with HepG2 (Homo sapiens, HepG2) it was 5.70; in the experiment on A 172 it was < 4.00. The pIC50 in the experiment on OVCAR-3 (Homo sapiens, OVCAR-3) was 6.00; in the experiment on MCF7 (Homo sapiens, MCF7) it was 6.00.
Turning to `Cc1cc(O)c2ccc3[nH]ccc3c2n1`, the pIC50 in the experiment on IGROV-1 (Homo sapiens, IGROV-1) was < 4.00; in [1] it was < 4.00; in experiment [2], < 4.00; in experiment [3] (Homo sapiens, PLC-PRF-5), < 4.00; in the experiment with HT-29, < 4.00; in experiment [4] (Homo sapiens, SW13) it was < 4.00. Further, the pIC50 in experiment [5] (Homo sapiens, ARO) is < 4.00; in [6] (Homo sapiens, C8305) it was < 4.00; in [7] (Homo sapiens, NCI-H295) it was < 4.00; in [8], < 4.00; with HepG2 (Homo sapiens, HepG2) it was < 4.00; with A 172, < 4.00. In addition, the pIC50 in the experiment on OVCAR-3 (Homo sapiens, OVCAR-3) was < 4.00; in the experiment with MCF7 (Homo sapiens, MCF7), < 4.00.
In the case of `CC[C@]1(O)C[C@H]2CN(CCc3c([nH]c4ccccc34)[C@@](C(=O)OC)(c3cc4c(cc3OC)N(C=O)[C@H]3[C@@](O)(C(=O)OC)[C@H](OC(C)=O)[C@]5(CC)C=CCN6CC[C@]43[C@@H]65)C2)C1` [VINCRISTINE SULFATE], the pIC50 in the experiment with IGROV-1 (Homo sapiens, IGROV-1) is 8.00; in experiment [1] it was 8.00; in experiment [2], 7.00; in experiment [3] (Homo sapiens, PLC-PRF-5) it was 7.00; with HT-29, 7.00; in [4] (Homo sapiens, SW13) it was 9.00. Also, the pIC50 in experiment [5] (Homo sapiens, ARO) is > 10.00; in experiment [6] (Homo sapiens, C8305), 7.00; in [7] (Homo sapiens, NCI-H295) it was 7.00; in experiment [8], 7.00; in the experiment with HepG2 (Homo sapiens, HepG2) it was 7.00; in the experiment with A 172 it was < 4.00. Moreover, the negative-log IC50 (pIC50) in the experiment on OVCAR-3 (Homo sapiens, OVCAR-3) was 8.00; in the experiment on MCF7 (Homo sapiens, MCF7), 8.00.
`O=[N+]([O-])c1cccc(-c2cc(O)c3ccc4[nH]ccc4c3n2)c1`: the pIC50 is 4.10 with IGROV-1 (Homo sapiens, IGROV-1); < 4.00 in experiment [1]; 4.30 in [2]; < 4.00 in [3] (Homo sapiens, PLC-PRF-5); < 4.00 in the experiment with HT-29; 4.22 in experiment [4] (Homo sapiens, SW13). The pIC50 is 4.10 in experiment [5] (Homo sapiens, ARO); < 4.00 in experiment [6] (Homo sapiens, C8305); 4.22 in experiment [7] (Homo sapiens, NCI-H295); < 4.00 in experiment [8]; < 4.00 in the experiment on HepG2 (Homo sapiens, HepG2); < 4.00 in the experiment on A 172. The pIC50 in the experiment with OVCAR-3 (Homo sapiens, OVCAR-3) is 4.30; in the experiment on MCF7 (Homo sapiens, MCF7), 4.15.
Regarding `O=[N+]([O-])c1ccc(-c2cc(O)c3ccc4[nH]ccc4c3n2)cc1`, the pIC50 in the experiment on IGROV-1 (Homo sapiens, IGROV-1) was 4.22; in experiment [1] it was < 4.00; in experiment [2], 4.52; in experiment [3] (Homo sapiens, PLC-PRF-5), < 4.00; with HT-29, < 4.00; in experiment [4] (Homo sapiens, SW13), 4.30. In addition, the pIC50 in experiment [5] (Homo sapiens, ARO) is < 4.00; in [6] (Homo sapiens, C8305) it was < 4.00; in [7] (Homo sapiens, NCI-H295), 4.10; in [8], < 4.00; with HepG2 (Homo sapiens, HepG2), 4.00; in the experiment with A 172, < 4.00. In addition, the pIC50 with OVCAR-3 (Homo sapiens, OVCAR-3) is 4.30; in the experiment with MCF7 (Homo sapiens, MCF7), 4.22.
Regarding `Oc1ccnc2c1ccc1[nH]ccc12`, the pIC50 with IGROV-1 (Homo sapiens, IGROV-1) was < 4.00; in experiment [1], < 4.00; in [2], < 4.00; in experiment [3] (Homo sapiens, PLC-PRF-5), < 4.00; with HT-29, < 4.00; in experiment [4] (Homo sapiens, SW13), < 4.00. Further, the pIC50 is < 4.00 in experiment [5] (Homo sapiens, ARO); < 4.00 in [6] (Homo sapiens, C8305); < 4.00 in experiment [7] (Homo sapiens, NCI-H295); < 4.00 in [8]; < 4.00 in the experiment on HepG2 (Homo sapiens, HepG2); < 4.00 with A 172. Also, the pIC50 was < 4.00 with OVCAR-3 (Homo sapiens, OVCAR-3) and < 4.00 with MCF7 (Homo sapiens, MCF7).

Source of the values: ChEMBL document CHEMBL1144427, “Synthesis and in vitro and in vivo antitumor activity of 2-phenylpyrroloquinolin-4-ones” (J Med Chem, 2005).
